# Source: paper PMC3581696 (The Journal of General Physiology, 2013)
# Values joined by “and” are separate entries in the source; they are usually repeats but may differ in a detail not shown here. Identical values can stand only once.
# How the values were obtained:
# mEAG1 Δ2–173 channels = biological target: T1, mEAG1 Δ2–173 channels (Mus musculus, UniProt Q60603); test: Inside-out patch-clamp of amino-terminal deletion mutant channels; type: cell-based
# T1 sequence (Q60603 with tags, fused parts or gaps): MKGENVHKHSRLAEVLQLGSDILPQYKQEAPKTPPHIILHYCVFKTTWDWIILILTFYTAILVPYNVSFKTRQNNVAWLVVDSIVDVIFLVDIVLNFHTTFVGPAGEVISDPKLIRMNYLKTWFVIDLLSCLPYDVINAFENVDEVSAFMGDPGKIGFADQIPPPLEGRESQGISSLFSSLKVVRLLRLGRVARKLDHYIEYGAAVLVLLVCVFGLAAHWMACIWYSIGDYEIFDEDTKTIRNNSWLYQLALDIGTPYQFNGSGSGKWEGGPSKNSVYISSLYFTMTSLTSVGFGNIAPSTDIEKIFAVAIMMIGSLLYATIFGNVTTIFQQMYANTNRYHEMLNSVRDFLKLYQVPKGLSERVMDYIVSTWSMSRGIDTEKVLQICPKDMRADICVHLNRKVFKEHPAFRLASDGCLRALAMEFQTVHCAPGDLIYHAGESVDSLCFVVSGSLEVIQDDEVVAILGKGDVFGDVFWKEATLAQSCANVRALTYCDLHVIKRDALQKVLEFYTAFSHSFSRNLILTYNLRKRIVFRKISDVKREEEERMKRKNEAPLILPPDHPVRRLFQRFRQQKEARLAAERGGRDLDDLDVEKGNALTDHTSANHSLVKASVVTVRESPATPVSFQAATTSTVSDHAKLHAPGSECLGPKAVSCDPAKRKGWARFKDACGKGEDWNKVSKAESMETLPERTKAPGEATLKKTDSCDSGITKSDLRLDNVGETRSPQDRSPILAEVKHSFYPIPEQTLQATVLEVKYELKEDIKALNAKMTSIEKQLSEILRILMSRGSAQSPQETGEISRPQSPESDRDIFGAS
# Method in brief: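 Δ2–173 mEAG1 was expressed in Xenopus oocytes and recorded in inside-out patches in symmetric 130 mM KCl/HEPES/EDTA, pH 7.2, held at −100 mV. Steps of 3 s from −100 to +100 mV (20-mV increments) returned to −100 mV for 1 s, with 0 or 30 µM flavonoid. Conductance–voltage data were fit with a product of two Boltzmann functions, with inactivation parameters and activation slope held fixed. The −100 mV tail after a step to −40 mV was fit with a single exponential.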
# mEAG1 Y699A channels = biological target: T2, mEAG1 Y699A channels (Mus musculus, UniProt Q60603, Y699A); test: Inside-out patch-clamp of intrinsic ligand mutant channels; type: cell-based
# T2 sequence (Q60603 1-989 Y699A): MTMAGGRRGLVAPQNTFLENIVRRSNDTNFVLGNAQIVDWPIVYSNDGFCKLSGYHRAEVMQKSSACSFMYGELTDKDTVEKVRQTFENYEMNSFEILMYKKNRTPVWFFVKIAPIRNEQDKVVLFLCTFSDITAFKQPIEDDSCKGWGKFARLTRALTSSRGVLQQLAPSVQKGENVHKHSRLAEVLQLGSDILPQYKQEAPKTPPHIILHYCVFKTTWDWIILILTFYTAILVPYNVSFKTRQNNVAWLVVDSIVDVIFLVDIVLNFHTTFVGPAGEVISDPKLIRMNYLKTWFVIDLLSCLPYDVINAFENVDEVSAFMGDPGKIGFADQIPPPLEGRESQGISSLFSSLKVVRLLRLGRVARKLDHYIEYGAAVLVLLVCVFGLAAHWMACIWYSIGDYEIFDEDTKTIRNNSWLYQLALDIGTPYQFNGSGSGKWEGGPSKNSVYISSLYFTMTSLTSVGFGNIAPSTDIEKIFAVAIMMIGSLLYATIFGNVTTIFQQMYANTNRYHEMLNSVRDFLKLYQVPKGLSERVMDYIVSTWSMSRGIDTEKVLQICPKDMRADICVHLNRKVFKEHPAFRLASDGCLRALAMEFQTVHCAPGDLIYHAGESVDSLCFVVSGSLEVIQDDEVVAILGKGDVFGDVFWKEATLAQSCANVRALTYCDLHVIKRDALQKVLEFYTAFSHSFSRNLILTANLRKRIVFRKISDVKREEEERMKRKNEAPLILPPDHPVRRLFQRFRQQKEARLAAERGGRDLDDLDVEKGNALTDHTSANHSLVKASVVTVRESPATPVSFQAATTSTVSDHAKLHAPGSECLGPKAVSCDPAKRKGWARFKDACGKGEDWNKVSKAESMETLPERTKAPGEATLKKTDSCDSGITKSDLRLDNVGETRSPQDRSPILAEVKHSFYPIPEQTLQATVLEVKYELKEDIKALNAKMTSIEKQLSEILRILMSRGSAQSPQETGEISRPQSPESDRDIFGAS
# Method in brief: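 mEAG1 mutant cRNA was injected into defolliculated Xenopus oocytes, and the vitelline membrane was removed. Inside-out patches were bathed in symmetric 130 mM KCl, 10 mM HEPES, 0.2 mM EDTA, pH 7.2, holding at −100 mV. Steps of 0.1 s from −140 to +50 mV (10-mV increments) were followed by −120 mV tails, without or with 30 µM flavonoid. Peak tails were normalized and Boltzmann-fitted. Deactivation time constant came from single-exponential fits of the −120 mV tail after +50 mV; two-tailed t test.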
# [1] = biological target: T3, Y699A mutant CNBHD from mEAG1 (Mus musculus, UniProt Q60603, Y699A); test: Fisetin fluorescence anisotropy binding assay, Y699A CNBHD; conditions: Kd (apparent affinity), 5 µM fisetin, fit with Eq. 7
# T3 sequence (Q60603 552-724 Y699A): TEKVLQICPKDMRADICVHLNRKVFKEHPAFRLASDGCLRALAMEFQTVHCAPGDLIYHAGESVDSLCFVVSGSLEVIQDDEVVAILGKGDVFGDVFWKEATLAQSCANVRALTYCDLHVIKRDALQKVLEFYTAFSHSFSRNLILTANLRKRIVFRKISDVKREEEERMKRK
smiles,measurement,setting,value
"O=c1c(O)c(-c2ccc(O)c(O)c2)oc2cc(O)ccc12 [Fisetin, 2-(3,4-dihydroxyphenyl)-3,7-dihydroxychromen-4-one]",increase of peak conductance after a step to −40 mV,"mEAG1 Δ2–173 channels; 30 µM fisetin, average",1.7 fold
same,time constant of deactivation,"mEAG1 Δ2–173 channels; with 30 µM fisetin, after a step to −40 mV, 117 ± 1 ms without, n = 3",375 ± 36 ms
same,time constant of deactivation (tail currents of Fig. 5 C),"mEAG1 Δ2–173 channels; with 30 µM fisetin, tail at −100 mV after step to −40 mV, 116 ms without",239 ms
same,potentiation of mEAG1 Y699A channels,mEAG1 Y699A channels; 30 µM fisetin,did not potentiate
same,time constant of deactivation,"mEAG1 Y699A channels; with 30 µM fisetin, at −120 mV, 5.0 ± 0.4 ms without, n = 10, P = 0.06",6.4 ± 0.6 ms
same,V1/2 of the conductance–voltage relationship,"mEAG1 Y699A channels; with 30 µM fisetin, −54.9 ± 3.5 mV without, n = 10, P = 0.65",−57.2 ± 3.6 mV
same,Kd,[1],30 µM and ≥ 30 µM
